Results as given in the RNAGym collection of RNA variant scans (doi:10.1002/anie.201605470).

B1: Osa-1-4 twister ribozyme (parent)
chain: CCGCCUAACACUGCCAAUGCCGGUCCCAAGCCCGGAUAAAAGUGGAGGGGGCGG

Variants of: B1
Assay: self-cleavage, relative activity (ratio to wild type); higher = more cleavage; co-transcriptional
Outline: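 Values are relative activity: the fraction cleaved, normalised to wild type. A doped DNA template for a 54-nucleotide twister ribozyme from Oryza sativa had 97 % wild-type base and 1 % of each other base at the 48 positions downstream of the cleavage site. The RNA was transcribed in vitro for 2 h at 37 °C so that it could cleave itself co-transcriptionally, then sequenced deeply, with cleavage status scored from the presence or absence of upstream sequence in reads.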

Row | Variant | self-cleavage
1 | A16U C9A | 0.42
2 | A16U C32U | 0.13
3 | A16U C32G | 0.11
4 | A16U C32A | 0.08
5 | A17G C15G | 0.71
6 | A17G C15A | 0.78
7 | A17G C15U | 0.71
8 | A16U G51A | 0.64
9 | A16U G51C | 0.16
10 | A16U G51U | 0.39
11 | A16U C52U | 0.92
12 | A16U C52G | 0.92
13 | A16U C52A | 0.97
14 | A17G C32G | 0.15
15 | A17G C32U | 0.19
16 | A17G C32A | 0.07
17 | A17C | 0.76
18 | A17G | 0.97
19 | A17C C52G | 0.9
20 | A17C C52U | 0.78
21 | A17C C52A | 0.87
22 | A17C A39U | 0.73
23 | A17C A39G | 0.86
24 | A17C A39C | 0.52

Row | Variant | self-cleavage
25 | A17C A38C | 0.71
26 | A17C A38G | 0.78
27 | A17C A38U | 0.66
28 | A16U G53C | 0.1
29 | A16U G53A | 0.85
30 | A16U G53U | 0.4
31 | A16U G13C | 0.02
32 | A16U G13U | 0.02
33 | A16U G13A | 0.09
34 | A17C U43A | 0.64
35 | A17C U43G | 0.26
36 | A17C U43C | 0.58
37 | A17G G19U | 0.52
38 | A17G G19C | 0.29
39 | A17G G19A | 0.95
40 | A16U G34A | 0.73
41 | A16U G34U | 0.67
42 | A16U G34C | 0.51
43 | A16U G22U | 0.84
44 | A16U G22A | 0.99
45 | A16U G22C | 0.11
46 | A17G C21G | 0.09
47 | A17G C21A | 0.8
48 | A17G C21U | 0.98

Row | Variant | self-cleavage
49 | A17C G30C | 0.03
50 | A17C G30A | 0.04
51 | A17C G30U | 0.03
52 | A16U G23A | 0.49
53 | A16U G23U | 0.09
54 | A16U G23C | 0.06
55 | A16U C15A | 0.35
56 | A16U C15G | 0.31
57 | A16U C15U | 0.18
58 | A17G G35C | 0.66
59 | A17G G35A | 0.79
60 | A17C G22U | 0.06
61 | A17C G22C | 0.05
62 | A17C G22A | 0.21
63 | A17C G45U | 0.14
64 | A17C G45C | 0.05
65 | A17C G45A | 0.24
66 | A17C C26U | 0.19
67 | A17C C26A | 0.03
68 | A17C C26G | 0.07
69 | A17C C14A | 0.1
70 | A17C C14U | 0.64
71 | A17C C14G | 0.25
72 | A17C G51A | 0.32

Row | Variant | self-cleavage
73 | A17C G51U | 0.22
74 | A17C G51C | 0.13
75 | A17C U24C | 0.05
76 | A17C U24A | 0.03
77 | A17C U24G | 0.02
78 | A16U C14A | 0.05
79 | A16U C14U | 0.3
80 | A16U C14G | 0.11
81 | A16U C20A | 0.69
82 | A16U C20U | 0.89
83 | A16U C20G | 0.15
84 | A16U A46C | 0.07
85 | A16U A46G | 0.05
86 | A16U A46U | 0.05
87 | A17G C11G | 0.3
88 | A17G C11A | 0.5
89 | A17G C11U | 0.68
90 | A17C G44C | 0.72
91 | A17C G44U | 0.7
92 | A17C G44A | 0.81
93 | A17G A8U | 0.49
94 | A17G A8G | 0.63
95 | A17G A8C | 0.12
96 | A16U C21U | 0.95

Row | Variant | self-cleavage
97 | A16U C21G | 0.05
98 | A16U C21A | 0.66
99 | A17G C52U | 1.01
100 | A17G C52A | 0.95
101 | A17G C52G | 0.9
102 | A17C A40G | 0.28
103 | A17C A40U | 0.16
104 | A17C A40C | 0.06
105 | A17G A28C | 0.93
106 | A17G A28G | 0.42
107 | A17G A28U | 0.87
108 | A17C G48C | 0.03
109 | A17C G48U | 0.03
110 | A17C G48A | 0.05
111 | A17G G13A | 0.23
112 | A17G G13U | 0.04
113 | A17G G13C | 0.03
114 | A17C C21G | 0.05
115 | A17C C21A | 0.15
116 | A17C C21U | 0.69
117 | A17C A7C | 0.08
118 | A17C A7G | 0.1
119 | A17C A7U | 0.06
120 | A17C G13C | 0.04

Row | Variant | self-cleavage
121 | A17C G13U | 0.02
122 | A17C G13A | 0.04
123 | A17C G54U | 0.91
124 | A17C G54C | 0.87
125 | A17C G54A | 0.9
126 | A17G C20G | 0.19
127 | A17G C20U | 0.97
128 | A17G C20A | 0.89
129 | A17G A41G | 0.94
130 | A17G A41C | 0.9
131 | A17G A41U | 0.94
132 | A16U C27A | 0.2
133 | A16U C27G | 0.06
134 | A16U C27U | 0.17
135 | A17G C33A | 0.18
136 | A17G C33G | 0.07
137 | A17G C33U | 0.19
138 | A16U G45C | 0.04
139 | A16U G45A | 0.36
140 | A16U G45U | 0.1
141 | A17G A39U | 0.95
142 | A17G A39C | 0.91
143 | A17G A39G | 0.94
144 | A17C C20A | 0.58

Row | Variant | self-cleavage
145 | A17C C20U | 0.78
146 | A17C C20G | 0.1
147 | A17C C33G | 0.04
148 | A17C C33A | 0.05
149 | A17C C33U | 0.16
150 | A17G C26U | 0.88
151 | A17G C26G | 0.12
152 | A17G C26A | 0.08
153 | A16U C31A | 0.03
154 | A16U C31G | 0.07
155 | A16U C31U | 0.74
156 | A16U U24C | 0.29
157 | A16U U24G | 0.02
158 | A16U U24A | 0.15
159 | A17G G34C | 0.41
160 | A17G G34U | 0.57
161 | A17G G34A | 0.73
162 | A17C G19C | 0.04
163 | A17C G19U | 0.04
164 | A17C G19A | 0.06
165 | A17G A46U | 0.09
166 | A17G A46C | 0.1
167 | A17G A46G | 0.07
